ABHD5 PLIN5 PPI – ABHD5-PLIN5 protein interaction inhibition | Split G. princeps luciferase complementation, luminescence, 4 h | 360,000 compounds, 0.78% hits | inhibition, % at 4 µM | Q00G26+Q8WTS1;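 active = inhibition above the mean inhibition across every tested compound plus 3 SD, cut at about 22% in these data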;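 note: 0% = DMSO only wells and the 100% control is not disclosed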
NadD block – blocks S. aureus nicotinate mononucleotide adenylyltransferase; 360,000 compounds, 0.78% hits; inhibition, % at 20 µM; purified NadD enzyme, colorimetric absorbance read-out; in the data active = inhibition above about 26%
Rpn11 inh – Rpn11 (human) deubiquitinase inhibition. O00487. human 26S proteasome, Ub4-pepOG fluorescence polarization; 20S core pre-blocked with epoxomicin. inhibition, % at 20 µM. 360,000 compounds, 0.59% hits. AID 588493;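 active = inhibition at 20 µM, scaled to each plate's controls, above about 33%, limit read from the data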
Target sequence (O00487 whole entry, looked up): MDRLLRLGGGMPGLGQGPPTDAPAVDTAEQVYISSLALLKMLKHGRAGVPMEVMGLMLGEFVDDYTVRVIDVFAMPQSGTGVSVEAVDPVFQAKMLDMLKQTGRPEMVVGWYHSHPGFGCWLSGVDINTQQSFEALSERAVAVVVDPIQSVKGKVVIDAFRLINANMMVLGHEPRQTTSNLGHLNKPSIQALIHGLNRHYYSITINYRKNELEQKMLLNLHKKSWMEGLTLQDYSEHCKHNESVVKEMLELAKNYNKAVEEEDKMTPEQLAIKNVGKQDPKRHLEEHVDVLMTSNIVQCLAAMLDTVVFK
Xi reactivation – reactivates the inactive X chromosome in mouse fibroblasts. AID 743238. activation, % at 7.58 µM. XiGFP mouse fibroblasts, % GFP-positive cells imaging, 3 d; cells co-treated with 5-aza-dC sensitizer; scaled so ellipticine positive control = 100%. 360,000 compounds, 0.055% hits;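 active = mean normalized replicate activation at least 10% and every replicate at or above 10%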;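 note: 0% = median of on-plate neutral control wells and 100% = ellipticine 6 µM median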
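Schedule: 3 d treatment, 15 min room-temperature fixation; system: 68-5-11 XiGFP fibroblast line; buffer or medium: DMEM plus 5-aza-dC sensitizer; control set: ellipticine 6 µM positive control; compound: one concentration, pinned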
Rin1 Abl inh – inhibitors of human Rin1-Abl protein interaction; inhibition, % at 7.35 µM; TR-FRET Rin1/Abl binding, biochemical; AID 588664; P00519+Q13671; 360,000 compounds, 0.4% hits; in the data active = inhibition above about 5%, passing the limit was not always enough
NadD conf – confirmation of Staphylococcus aureus NadD inhibitors; inhibition, % at 20 µM; 2,000 compounds, 13% hits; shares compounds with NadD block; purified S. aureus NadD, colorimetric enzyme assay; in the data active = inhibition mostly above about 42%, no sharp cut-off; inactive = mostly below about 42%
* marks the source's active call; other numbers are inactive results; · = no result shown. A selection: hits, their analogues and other compounds. The true share with any hit is near 1.9%.

SMILES	ABHD5 PLIN5 PPI	NadD block	Rpn11 inh	Xi reactivation	Rin1 Abl inh	NadD conf
C[C@@H]1CCCCO[C@H](CN(C)S(=O)(=O)c2ccc(F)cc2)[C@@H](C)CN([C@H](C)CO)C(=O)c2cc(NC(=O)Nc3ccc(C(F)(F)F)cc3)ccc2O1	-7	35*	14	0	0	-2
COCCNC(=O)C[C@@H]1CC[C@H](NS(=O)(=O)c2ccc(C)cc2)[C@H](CO)O1	·	·	·	0	·	·
Oc1cccc(/C=N/Nc2ncnc3c2ncn3Cc2ccccc2)c1	1	2	-10	0	-3	·
CCC(=O)N1C[C@H](O)COC[C@H]2O[C@H](CC(=O)NCc3cc(F)cc(F)c3)CC[C@@H]21	·	·	·	0	·	·
Cc1ccc(NC(=O)N(Cc2ccc3c(c2)OCO3)Cc2cc3cc4c(cc3[nH]c2=O)OCCO4)cc1	-1	34*	-3	·	1	9
COc1ccc(C2CC(c3cccs3)=NN2C(=O)CSc2nc3c(cnn3-c3ccccc3)c(=O)[nH]2)cc1 (stereo unspecified)	-6	40*	5	0	1	7
C[C@H]1CN([C@@H](C)CO)C(=O)Cc2cc(NC(=O)Nc3ccccc3)ccc2O[C@@H]1CN(C)Cc1ccc(C(=O)O)cc1	·	·	·	0	·	·
O=C(O)c1cccc(NC(=S)N/N=C/c2ccccc2OCc2cccc(Br)c2)c1	-8	51*	4	0	-4	72*
COc1cc(Br)cc(/C=C/c2ccc3cccc(O)c3n2)c1O	-13	34*	0	0	3	26
COc1ccccc1-c1cnc2c(c1)C(=O)N([C@H](C)CO)C[C@@H](C)[C@H](CN(C)CC1CCOCC1)O2	·	·	·	0	·	·
COc1ccc2c(Cl)c(C(=O)NCCCn3ccnc3)sc2c1Cl	5	36*	30	·	-5	7
O=[N+]([O-])c1ccccc1/C=C/C=N/n1c(-c2cc(-c3ccccc3)n[nH]2)n[nH]c1=S	-7	42*	5	0	-3	9
COc1ccccc1Cc1c(-c2ccco2)nc2ccc(Cl)cn12	27*	30*	20	0	0	6
CC(=O)C1CCC2C3CCC4=CC(=O)C=CC4(C)C3C(=O)CC12C (stereo unspecified)	2	0	0	1	5	·
COc1ccc(C2Nc3ccccc3C(=O)N2Cc2ccco2)cc1COc1ccc(F)cc1 (stereo unspecified)	2	3	9	·	2	·
CC(C)NC(=O)N1[C@H](CO)[C@@H](c2ccccc2)[C@H]1CNC(=O)CN(C)C	·	·	·	0	·	·
O=C(/C=C/c1ccco1)NC(=S)Nc1cccc(-c2nc3ccccc3s2)c1	3	62*	32	·	-5	13
Cc1cc2nc(-c3ccco3)c(Cc3ccccc3C(F)(F)F)n2c(C)c1Br	40*	42*	·	0	·	28
COc1ccc(S(=O)(=O)Nc2ccc3c(c2)CC(=O)N([C@H](C)CO)C[C@H](C)[C@@H](CN(C)Cc2ccc(C(=O)O)cc2)O3)cc1	·	·	·	0	·	·
COc1cc(OC)cc(-c2c(-c3cccs3)c3cc(-c4ccn[nH]4)ccc3n2C)c1	-6	38*	23	0	3	20
CC(=O)N(C)C[C@@H]1Oc2ccc(N)cc2CC(=O)N(C)C[C@@H]1C	·	·	·	1	·	·
N#C/C(=C\Nc1ccc2cn[nH]c2c1)c1nc(-c2ccccc2)cs1	-11	35*	33	0	-7	1
Cc1nn(-c2ccc(Cl)cc2)c(Cl)c1/C=N/NC(=O)c1ccc(NS(=O)(=O)c2cccs2)cc1	10	41*	22	1	-3	63*
CCCC(=O)NC(c1cccs1)c1cc(Cl)c2cccnc2c1O (stereo unspecified)	-4	-2	26	0	6	·
CCOc1cc(/C=C2\N=C(SC)SC2=O)cc([N+](=O)[O-])c1OC(C)=O	2	46*	5	·	-2	2
SMILES	ABHD5 PLIN5 PPI	NadD block	Rpn11 inh	Xi reactivation	Rin1 Abl inh	NadD conf
COc1ccc(NC(=O)Nc2ccc3c(c2)CC(=O)N([C@@H](C)CO)C[C@@H](C)[C@H](CN(C)S(C)(=O)=O)O3)cc1	·	·	·	0	·	·
O=C(N/N=C/c1ccc([N+](=O)[O-])o1)c1cn(-c2ccccc2)nc1-c1ccccc1	2	31*	23	0	0	19
CN(C)CCCNC(=O)[C@H]1[C@H](CO)[C@H]2Cn3c(ccc(-c4cccc(F)c4)c3=O)[C@H]2N1C	·	·	·	0	·	·
CO[C@H]1CN(C)C(=O)c2cc(NC(=O)CC(F)(F)F)ccc2OC[C@H](C)NC[C@@H]1C	·	·	·	1	·	·
O=C(Nc1nnc(SCc2ccc(F)cc2)s1)C1Cc2ccccc2CN1C(=O)c1ccco1 (stereo unspecified)	2	60*	10	·	5	52*
Cc1ccc(Nc2nc(-c3sc(NC(=O)c4ccco4)nc3C)cs2)cc1	-14	33*	26	0	2	41
CCc1nnc(NS(=O)(=O)c2ccc(N/C=C\C(=O)c3ccc4ccccc4c3)cc2)s1	-6	30*	16	0	-4	50*
O=C(CCN1C(=O)/C(=C/c2ccccc2Cl)SC1=S)NNC(=O)c1ccccc1O	-4	20	13	0	-2	·
CCN(CC)c1ccc(/C=N/NC(=O)c2nnn(-c3nonc3N)c2-c2ccc(C)cc2)cc1	-12	47*	17	0	-2	25
Cc1ccc(C2(c3ccc(C)cc3)CC2C(=O)Nc2ccc([N+](=O)[O-])cc2O)cc1 (stereo unspecified)	-36	48*	-8	·	1	43
O=C(Nc1c(C(=O)c2ccccc2)oc2ccccc12)c1cc(-c2ccccc2O)n[nH]1	0	34*	-3	1	-5	32
CCOc1cc(/C=C(\CC(=O)O)c2nc3ccccc3s2)ccc1OCC(=O)Nc1cccc(C(F)(F)F)c1	-2	37*	4	0	-9	12
COc1cccc(C2=NNC(=NCc3ccccc3)SC2)c1	-7	2	2	0	0	·
N=C1/C(=C/c2ccc(-c3cccc(C(=O)O)c3)o2)C(=O)N=C2SC(CC(=O)N3CCOCC3)=NN12	9	6	3	0	5	·
